Experimental data pooled from the literature.
Protocols differ between the studies behind these lines.
Target: Tyrosine-protein kinase Fer (FER, Homo sapiens, UniProt P16591)

O=C1NC(c2ccccn2)Sc2ccccc21 (centres unmarked) — remaining binding (cell-free assay; competition with immobilised ligand; 1 µM): 84%
CNC(=O)c1cc2c(Oc3ccc(NC(=O)C4(C(=O)Nc5ccc(F)cc5)CC4)cc3)ccnc2cc1OC — inhibition (enzyme activity; inhibitor; radiometric; 1 µM): 74%
O=c1c2ccccc2[nH]c(=S)n1CCN1CCC(=C(c2ccc(F)cc2)c2ccc(F)cc2)CC1 — remaining activity (enzyme activity; inhibitor; 0.5 µM): 95.2%
Cc1ccc(C(=O)Nc2ccc(CN3CCN(C)CC3)c(C(F)(F)F)c2)cc1C#Cc1cnc2cccnn12 — remaining activity (enzyme activity; 23.5 nM): 94%
c1nc2c(Nc3ccc4c(c3)OCCO4)nc(Nc3ccc4c(c3)OCCO4)nc2[nH]1 — activity vs control (enzyme activity; inhibitor; 10 µM): 5.7%
O=C(Nc1cnn(-c2csc(C(=O)NC3COC3)c2)c1)Nc1c(F)cccc1Cl — remaining activity (enzyme activity; inhibitor; 5 µM): 89.8%
COc1cc2ncnc(Nc3ccc(Oc4ccccc4)cc3C)c2cc1OC — inhibition (enzyme activity; inhibitor; 1 µM): 54%
COc1cc(Cl)c(C(=O)N[C@@H](CN[C@H]2CC[C@@H](N)CC2)Cc2ccc(C#N)cc2)cc1-c1ccc(CN[C@H](C)c2ccc(C)cc2)o1 — remaining activity (enzyme activity; inhibitor; 1 µM): 96%
CN1CC(Oc2cnc(C#N)cc2-c2ccn3nc(NC(=O)C4CC4)cc3c2)C1 — inhibition (enzyme activity; inhibitor; 1 µM): 1%
CC(C)(C)c1nc(-c2cccc(NS(=O)(=O)c3c(F)cccc3F)c2F)c(-c2ccnc(N)n2)s1 — remaining activity (enzyme activity; inhibitor; radiometric; 1 µM): 94%
N#CCCc1ccc2c(c1)-c1[nH]c3ccc([N+](=O)[O-])cc3c1CC(=O)N2 — remaining signal (cell-free assay; 0.5 µM): 72.7%
Cc1ccc(Nc2nccc(N(C)c3ccc4c(C)n(C)nc4c3)n2)cc1S(N)(=O)=O — inhibition (enzyme activity; inhibitor; 10 µM): 71%
COc1cc2c(N3CCN(C(=O)Nc4ccc(OC(C)C)cc4)CC3)ncnc2cc1OCCCN1CCCCC1 — remaining signal (cell-free assay; 0.5 µM): 104%
Cc1ccc(NC(=O)c2ccc(C)c(C(F)(F)F)c2)cc1C#Cc1nn(C2CCC(O)CC2)c2ncnc(N)c12 (centres unmarked) — remaining signal (cell-free assay; 10 µM): 67%
O=C1Nc2ccc(Cl)cc2C1=Cc1cc(Cl)c(O)c(Cl)c1 — remaining signal (cell-free assay; 0.5 µM): 92.1%
Cc1cc(NC(=O)c2cccc3cc(-c4cccc5[nH]nc(N)c45)ccc23)ccc1F — activity vs control (enzyme activity; inhibitor; 0.1 µM): 106%
CO[C@@H](C)c1c(Nc2ccc([C@H](N(C)C(=O)C3CCS(=O)(=O)CC3)C(F)(F)F)cc2)cnc2cc(Cl)nn12 — remaining binding (cell-free assay; competition with immobilised ligand; 1 µM): 88%
O=C(O)c1ccc2c3c1cccc3c(=O)n1c3ccccc3nc21 — remaining activity (enzyme activity; inhibitor; 0.5 µM): 96.5%
CCN1CCN(Cc2ccc(NC(=O)c3ccc(C)c(/C=C/c4cnc5[nH]ccc5c4OC)c3)cc2C(F)(F)F)CC1 — inhibition (target engagement in cells; inhibitor; chemoproteomics; A-375; 50 nM): -10.4%
Nc1cnc(N2CCc3cc(S(=O)(=O)Nc4c(F)cc(Cl)cc4F)cc(N4CCCC4=O)c32)nc1 — remaining binding (cell-free assay; competition with immobilised ligand; 1 µM): 100%
CNC(=O)c1cc(Oc2ccc(NC(=O)Nc3ccc(Cl)c(C(F)(F)F)c3)cc2)ccn1 — inhibition (enzyme activity; inhibitor; 0.3 µM): -8%
COc1ccc2c(c1)O[C@@H](c1ccc(OC)c(OC)c1)C[C@H]2NC(=O)C1(c2ccc3c(c2)OC(F)(F)O3)CC1 — remaining binding (cell-free assay; competition with immobilised ligand; 1 µM): 100%
Cc1ccc(NC(=O)c2ccc(CN3CCN(C)CC3)cc2)cc1Nc1nc(-c2cccnc2)cs1 — remaining signal (cell-free assay; 0.5 µM): 97.6%
CCCOc1ccc(OC)c(F)c1C(=O)c1ccc(C(=O)N[C@@H]2CNC[C@H]2NC(=O)c2ccc3[nH]ncc3c2)cc1 — remaining activity (enzyme activity; inhibitor; 10 µM): 105%
O=C(O)[C@@H]1[C@@H](Cn2nnc3ccccc3c2=O)CC[C@H]1C(=O)c1ccc(OCCC2CCOCC2)cc1 — remaining binding (cell-free assay; competition with immobilised ligand; 1 µM): 87%
CCN(CC)CCNC(=O)c1c(C)[nH]c(/C=C2\C(=O)Nc3ccc(Cl)cc32)c1C — remaining activity (enzyme activity; inhibitor; 0.5 µM): 17.7%
CC1=C(C#N)C(c2ccc3c(c2)c(NC(=O)c2ccccc2C)nn3C)C(C#N)=C(C)N1 — remaining binding (cell-free assay; competition with immobilised ligand; 1 µM): 88%
CNc1cccc2cc(C(=O)Nc3ccc(C(=O)O)cc3)c(=O)[nH]c12 — inhibition (enzyme activity; inhibitor; 10 µM): 1.6%
O=C(N1CCS(=O)(=O)CC1)N1C[C@H](c2ccc(OC(F)(F)F)cc2)C[C@H](c2nc(C3CC3)no2)C1 — remaining binding (cell-free assay; competition with immobilised ligand; 1 µM): 100%
Cc1sc(C(=O)NC2COC2)cc1-n1cc(NC(=O)Nc2c(F)cccc2Cl)cn1 — remaining activity (enzyme activity; inhibitor; 10 µM): 90%
C[C@@H](c1cccc(C#N)c1)n1cc(Cl)cc(C(N)=O)c1=N — remaining binding (cell-free assay; competition with immobilised ligand; 1 µM): 100%
CCN(CC)CCNC(=O)c1c(C)[nH]c(/C=C2\C(=O)Nc3ccc(F)cc32)c1C — inhibition (enzyme activity; inhibitor; 0.3 µM): -42%
